In PMC11193445 (International Journal of Nanomedicine, 2024):

Tested on: MDA-MB-231 cells
Test: Dox intracellular localization by confocal microscopy
Format: cell-based, human
Conditions: free Dox 7.5 µM, NF-Dox 50 µM (7.5 µM of Dox), 1 h, 37 °C
Procedure, shortened: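 MDA-MB-231 cells were seeded on coverslips at 5×10^4 cells/well and grown 24 h. They were exposed 1 h at 37 °C, washed twice in PBS, fixed 10 min in ice-cold 4% PFA, and mounted in DAPI-containing antifade. Intrinsic Dox fluorescence (RFP channel) and DAPI nuclei were imaged with a 63× oil objective. Images represent three separate experiments.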

`COc1cccc2c1C(=O)c1c(O)c3c(c(O)c1C2=O)C[C@@](O)(C(=O)CO)C[C@@H]3O[C@H]1C[C@H](N)[C@H](O)[C@H](C)O1` [Dox, Doxorubicin] was tested, and the “Dox cellular uptake and localization (confocal, red fluorescence)” value was “not significant”.
